What was measured:
[1] = biological target: Tyrosine-protein kinase ABL1 (Homo sapiens, UniProt P00519); test: Inhibition of Abl
Summary of the method: (§1)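 Recombinant tyrosine kinases were incubated 1 h with biotinylated peptide (0.5 µM), ATP (10 µM to 1 mM) and inhibitor in 2% DMSO. Buffer was 50 mM Hepes pH 7.4 with MgCl2, MnCl2 and vanadate. Detection was HTRF: Eu anti-pY antibody plus streptavidin-APC, read 60 min later. IC50 came from titration curves, converted to Ki by Cheng-Prusoff.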

Activated CDC42 kinase 1 = Activated CDC42 kinase 1 (Homo sapiens, UniProt Q07912); test: Inhibition of CDC42
Summary of the method: (§2)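 Recombinant kinases were commercial, or baculovirus-expressed and purified by His-tag or GST affinity. Each was incubated 1 h with biotinylated substrate peptide (2 µM), γ-[33P]-ATP (5 µM) and inhibitor (3-10000 nM, 2% DMSO) in 25 mM Hepes pH 7.5, 10 mM MgCl2, Na3VO4. Reactions were stopped with EDTA/NaCl and read by streptavidin FlashPlate capture. IC50 came from titrations, converted to Ki by Cheng-Prusoff.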

[2] = biological target: T1, Calcium/calmodulin-dependent protein kinase type IV (Homo sapiens, UniProt Q16566); test: Inhibition of CaMK4; summary of the method: as §2
T1 sequence (Q16566 whole entry): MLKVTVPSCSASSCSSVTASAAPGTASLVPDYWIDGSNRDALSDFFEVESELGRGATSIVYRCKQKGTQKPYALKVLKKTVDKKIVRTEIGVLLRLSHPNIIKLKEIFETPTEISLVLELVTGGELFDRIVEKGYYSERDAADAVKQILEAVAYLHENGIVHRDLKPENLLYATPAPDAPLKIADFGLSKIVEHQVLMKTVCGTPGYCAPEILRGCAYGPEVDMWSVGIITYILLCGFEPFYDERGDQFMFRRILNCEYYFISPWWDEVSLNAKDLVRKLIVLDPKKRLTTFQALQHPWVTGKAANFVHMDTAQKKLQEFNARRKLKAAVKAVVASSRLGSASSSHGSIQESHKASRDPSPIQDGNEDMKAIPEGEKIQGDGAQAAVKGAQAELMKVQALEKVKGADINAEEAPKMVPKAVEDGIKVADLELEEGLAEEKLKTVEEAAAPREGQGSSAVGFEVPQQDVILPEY

[3] = biological target: Receptor tyrosine-protein kinase erbB-2 (Homo sapiens, UniProt P04626); test: Inhibition of ErbB2; summary of the method: as §1
[4] = biological target: Vascular endothelial growth factor receptor 1 (Homo sapiens, UniProt P17948); test: Inhibition of Flt1; summary of the method: as §1
[5] = biological target: Tyrosine-protein kinase Fyn (Homo sapiens, UniProt P06241); test: Inhibition of Fyn; summary of the method: as §1
[6] = biological target: Tyrosine-protein kinase JAK2 (Homo sapiens, UniProt O60674); test: Inhibition of JAK2; summary of the method: as §1
[7] = biological target: Tyrosine-protein kinase JAK3 (Homo sapiens, UniProt P52333); test: Inhibition of JAK3; summary of the method: as §1
[8] = biological target: T2, Serine/threonine-protein kinase Sgk1 (Homo sapiens, UniProt O00141); test: Inhibition of SGK
T2 sequence (O00141 whole entry): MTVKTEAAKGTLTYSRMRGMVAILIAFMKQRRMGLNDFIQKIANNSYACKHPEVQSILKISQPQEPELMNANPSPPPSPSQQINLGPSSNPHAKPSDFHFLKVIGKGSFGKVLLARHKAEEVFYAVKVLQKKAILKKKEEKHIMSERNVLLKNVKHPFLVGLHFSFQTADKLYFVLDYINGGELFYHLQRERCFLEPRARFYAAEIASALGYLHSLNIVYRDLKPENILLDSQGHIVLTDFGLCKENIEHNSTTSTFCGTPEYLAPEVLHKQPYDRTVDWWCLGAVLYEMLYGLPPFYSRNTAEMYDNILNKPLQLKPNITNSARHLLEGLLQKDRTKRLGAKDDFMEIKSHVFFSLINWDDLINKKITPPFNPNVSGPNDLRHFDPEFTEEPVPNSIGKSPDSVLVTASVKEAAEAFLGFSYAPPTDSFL

[9] = biological target: Tyrosine-protein kinase Lyn (Homo sapiens, UniProt P07948); test: Inhibition of Lyn; summary of the method: as §1
[10] = biological target: Serine/threonine-protein kinase pim-2 (Homo sapiens, UniProt Q9P1W9); test: Inhibition of Pim2
[11] = biological target: Death-associated protein kinase 3 (Homo sapiens, UniProt O43293); test: Inhibition of ZipK
[12] = biological target: Mast/stem cell growth factor receptor Kit (Homo sapiens, UniProt P10721); test: Inhibition of cKit
Summary of the method: (§3)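 Tyrosine kinases (recombinant, His/GST-purified or commercial) measured by HTRF: 0.5 µM biotinylated peptide, ATP 10 µM to 1 mM, inhibitor in 2% DMSO, 1 h in 50 mM Hepes pH 7.4 with MgCl2, MnCl2, Na3VO4, DTT, BSA. IC50 from six-point titrations; Ki via Cheng-Prusoff.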

[13] = biological target: Tyrosine-protein kinase Blk (Homo sapiens, UniProt P51451)
[14] = Half life in iv dosed Sprague-Dawley rat; assay type: ADME, organism-based; settings: in vivo
Summary of the method: (§4)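 Sprague-Dawley rats received 5 mg/kg intravenously. Half-life is reported in hours. AUC is total drug exposure after iv dosing, from t = 0 to t = ∞, in µg·h/mL.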

[15] = Volume of distribution at steady state in iv dosed Sprague-Dawley rat; assay type: ADME, organism-based; settings: in vivo, read-out: Vss
[16] = Volume of distribution in iv dosed Sprague-Dawley rat; assay type: ADME, organism-based; settings: in vivo, read-out: Vdss
[17] = AUC in iv dosed Sprague-Dawley rat; assay type: ADME, organism-based; settings: plasma; summary of the method: as §4
[18] = Plasma clearance in iv dosed Sprague-Dawley rat; assay type: ADME, organism-based
[19] = Half life in po dosed Sprague-Dawley rat; assay type: ADME, organism-based; settings: in vivo
Summary of the method: (§5)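 Sprague-Dawley rats were dosed orally. Oral half-life is reported in hours and Cmax as the maximum plasma concentration in µM. AUC is total oral exposure from t = 0 to t = ∞, in µg·h/mL.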

[20] = Cmax in po dosed Sprague-Dawley rat; assay type: ADME, organism-based; parameters: route oral; settings: in vivo; summary of the method: as §5
[21] = Tmax in po dosed Sprague-Dawley rat; assay type: ADME, organism-based; settings: in vivo
[22] = AUC in po dosed Sprague-Dawley rat; assay type: ADME, organism-based; settings: plasma; summary of the method: as §5
[23] = Oral bioavailability in Sprague-Dawley rat; assay type: ADME, organism-based; settings: in vivo
[24] = biological target: Mitogen-activated protein kinase 13 (Homo sapiens, UniProt O15264)
[25] = biological target: Mitogen-activated protein kinase 10 (Homo sapiens, UniProt P53779); test: Inhibition of JNK3-mediated ATF2 phosphorylation
[26] = biological target: Macrophage colony-stimulating factor 1 receptor (Homo sapiens, UniProt P07333); test: Inhibition of CSF1R; summary of the method: as §1
[27] = biological target: Fibroblast growth factor receptor (Homo sapiens, UniProt P22607+P11362+P22455+P21802); test: Inhibition of FGFR; assay type: protein assay; summary of the method: as §1
[28] = biological target: Fibroblast growth factor receptor 3 (Homo sapiens, UniProt P22607); test: Inhibition of FGFR3; summary of the method: as §1
[29] = biological target: Receptor-type tyrosine-protein kinase FLT3 (Homo sapiens, UniProt P36888); test: Inhibition of Flt3; summary of the method: as §1
[30] = biological target: Inhibitor of nuclear factor kappa-B kinase subunit beta (Homo sapiens, UniProt O14920); test: Inhibition of IKK-beta; summary of the method: as §2
[31] = biological target: Proto-oncogene tyrosine-protein kinase Src (Homo sapiens, UniProt P12931); test: Inhibition of Src; summary of the method: as §3
[32] = biological target: BDNF/NT-3 growth factors receptor (Homo sapiens, UniProt Q16620); test: Inhibition of TrkB; summary of the method: as §3
[33] = biological target: Non-receptor tyrosine-protein kinase TYK2 (Homo sapiens, UniProt P29597); test: Inhibition of Tyk2; summary of the method: as §3
[34] = biological target: Serine/threonine-protein kinase PAK 4 (Homo sapiens, UniProt O96013); test: Inhibition of PAK4; summary of the method: as §2
Insulin receptor = Insulin receptor (Homo sapiens, UniProt P06213)
[35] = biological target: High affinity nerve growth factor receptor (Homo sapiens, UniProt P04629)
[36] = biological target: Tyrosine-protein kinase Lck (Homo sapiens, UniProt P06239)
[37] = biological target: Hepatocyte growth factor receptor (Homo sapiens, UniProt P08581)
[38] = biological target: 3-phosphoinositide-dependent protein kinase 1 (Homo sapiens) (UniProt O15530); test: Inhibition of PDK1

Activated CDC42 kinase 1, sequence (Q07912 whole entry): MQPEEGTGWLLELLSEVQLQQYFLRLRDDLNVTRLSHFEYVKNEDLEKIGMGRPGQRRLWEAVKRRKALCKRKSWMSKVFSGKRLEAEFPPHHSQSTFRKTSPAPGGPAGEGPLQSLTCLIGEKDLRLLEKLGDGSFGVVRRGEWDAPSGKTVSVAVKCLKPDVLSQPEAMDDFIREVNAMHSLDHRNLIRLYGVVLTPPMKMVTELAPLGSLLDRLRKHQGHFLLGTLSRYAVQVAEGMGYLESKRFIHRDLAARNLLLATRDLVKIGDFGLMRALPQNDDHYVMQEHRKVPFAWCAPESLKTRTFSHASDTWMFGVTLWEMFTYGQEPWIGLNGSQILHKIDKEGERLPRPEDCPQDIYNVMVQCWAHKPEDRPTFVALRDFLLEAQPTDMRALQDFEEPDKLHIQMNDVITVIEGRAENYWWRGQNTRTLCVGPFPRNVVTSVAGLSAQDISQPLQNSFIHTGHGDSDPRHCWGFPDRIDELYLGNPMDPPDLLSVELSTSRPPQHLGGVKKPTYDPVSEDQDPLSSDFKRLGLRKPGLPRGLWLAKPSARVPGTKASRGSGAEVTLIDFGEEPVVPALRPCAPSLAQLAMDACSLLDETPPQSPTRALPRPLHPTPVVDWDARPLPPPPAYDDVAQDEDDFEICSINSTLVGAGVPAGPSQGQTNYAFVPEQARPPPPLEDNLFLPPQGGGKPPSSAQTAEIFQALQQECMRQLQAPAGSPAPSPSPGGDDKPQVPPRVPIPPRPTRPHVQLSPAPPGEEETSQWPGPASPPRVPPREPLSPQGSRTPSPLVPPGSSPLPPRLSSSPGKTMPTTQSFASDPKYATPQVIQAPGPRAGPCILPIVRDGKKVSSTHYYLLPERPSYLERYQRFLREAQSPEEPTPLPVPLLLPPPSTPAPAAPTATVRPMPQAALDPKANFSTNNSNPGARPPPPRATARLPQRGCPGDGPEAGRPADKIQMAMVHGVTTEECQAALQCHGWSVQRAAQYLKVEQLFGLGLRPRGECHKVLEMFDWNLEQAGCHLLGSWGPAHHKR
Mast/stem cell growth factor receptor Kit, sequence (P10721 whole entry): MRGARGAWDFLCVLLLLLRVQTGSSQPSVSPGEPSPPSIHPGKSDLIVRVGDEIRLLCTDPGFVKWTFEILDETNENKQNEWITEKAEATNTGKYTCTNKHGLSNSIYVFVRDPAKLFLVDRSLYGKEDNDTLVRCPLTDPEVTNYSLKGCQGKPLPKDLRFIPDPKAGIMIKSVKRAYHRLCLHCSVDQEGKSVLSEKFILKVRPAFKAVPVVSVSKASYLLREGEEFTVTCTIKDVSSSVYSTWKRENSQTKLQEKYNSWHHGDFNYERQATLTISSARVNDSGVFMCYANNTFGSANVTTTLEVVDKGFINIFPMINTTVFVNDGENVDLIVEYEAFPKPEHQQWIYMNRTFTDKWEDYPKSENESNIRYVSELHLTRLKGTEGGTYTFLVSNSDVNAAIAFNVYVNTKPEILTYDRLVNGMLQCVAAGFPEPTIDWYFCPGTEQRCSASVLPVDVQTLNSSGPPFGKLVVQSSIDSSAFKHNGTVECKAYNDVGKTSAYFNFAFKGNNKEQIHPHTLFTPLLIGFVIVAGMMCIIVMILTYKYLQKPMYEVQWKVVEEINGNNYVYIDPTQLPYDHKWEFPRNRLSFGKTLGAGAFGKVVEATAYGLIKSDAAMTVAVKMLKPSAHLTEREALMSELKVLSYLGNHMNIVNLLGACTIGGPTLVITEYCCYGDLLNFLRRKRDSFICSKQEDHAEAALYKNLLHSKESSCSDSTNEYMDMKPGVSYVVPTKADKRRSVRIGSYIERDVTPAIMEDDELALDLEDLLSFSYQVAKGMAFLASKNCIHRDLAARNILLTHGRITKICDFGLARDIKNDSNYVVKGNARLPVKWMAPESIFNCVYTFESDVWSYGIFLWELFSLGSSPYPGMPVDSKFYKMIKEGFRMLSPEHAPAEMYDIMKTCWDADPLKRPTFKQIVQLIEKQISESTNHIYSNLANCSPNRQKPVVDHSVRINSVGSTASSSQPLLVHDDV
Tyrosine-protein kinase JAK3, sequence (P52333 whole entry): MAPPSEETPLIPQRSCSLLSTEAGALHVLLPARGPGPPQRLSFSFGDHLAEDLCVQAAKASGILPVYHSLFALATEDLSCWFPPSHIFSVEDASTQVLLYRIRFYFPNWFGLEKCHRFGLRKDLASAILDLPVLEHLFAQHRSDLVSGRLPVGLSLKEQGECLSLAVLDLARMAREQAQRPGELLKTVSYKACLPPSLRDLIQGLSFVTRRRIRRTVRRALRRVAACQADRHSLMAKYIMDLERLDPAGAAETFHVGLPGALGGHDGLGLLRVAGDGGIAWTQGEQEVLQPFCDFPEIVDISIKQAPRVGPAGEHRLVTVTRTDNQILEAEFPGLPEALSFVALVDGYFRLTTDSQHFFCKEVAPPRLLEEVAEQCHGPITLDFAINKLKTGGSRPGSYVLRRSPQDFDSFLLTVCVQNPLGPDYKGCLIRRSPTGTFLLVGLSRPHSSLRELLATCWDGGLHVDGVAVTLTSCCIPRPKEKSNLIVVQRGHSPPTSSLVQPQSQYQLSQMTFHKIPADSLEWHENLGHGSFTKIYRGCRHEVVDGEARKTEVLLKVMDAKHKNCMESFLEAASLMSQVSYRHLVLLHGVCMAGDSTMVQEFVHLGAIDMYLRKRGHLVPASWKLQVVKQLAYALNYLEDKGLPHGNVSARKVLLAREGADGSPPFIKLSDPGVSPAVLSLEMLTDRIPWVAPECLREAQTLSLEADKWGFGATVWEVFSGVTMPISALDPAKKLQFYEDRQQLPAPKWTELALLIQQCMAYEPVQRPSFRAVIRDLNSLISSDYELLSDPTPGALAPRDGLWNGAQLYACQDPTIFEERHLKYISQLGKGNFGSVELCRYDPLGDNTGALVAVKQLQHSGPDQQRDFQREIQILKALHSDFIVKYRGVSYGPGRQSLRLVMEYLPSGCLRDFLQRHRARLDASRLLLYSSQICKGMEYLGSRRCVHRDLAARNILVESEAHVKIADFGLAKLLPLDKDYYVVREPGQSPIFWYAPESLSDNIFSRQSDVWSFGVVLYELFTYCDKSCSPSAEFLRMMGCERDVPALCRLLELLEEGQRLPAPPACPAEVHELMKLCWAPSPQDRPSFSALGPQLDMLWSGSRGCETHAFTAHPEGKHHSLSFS
Tyrosine-protein kinase ABL1, sequence (P00519 whole entry): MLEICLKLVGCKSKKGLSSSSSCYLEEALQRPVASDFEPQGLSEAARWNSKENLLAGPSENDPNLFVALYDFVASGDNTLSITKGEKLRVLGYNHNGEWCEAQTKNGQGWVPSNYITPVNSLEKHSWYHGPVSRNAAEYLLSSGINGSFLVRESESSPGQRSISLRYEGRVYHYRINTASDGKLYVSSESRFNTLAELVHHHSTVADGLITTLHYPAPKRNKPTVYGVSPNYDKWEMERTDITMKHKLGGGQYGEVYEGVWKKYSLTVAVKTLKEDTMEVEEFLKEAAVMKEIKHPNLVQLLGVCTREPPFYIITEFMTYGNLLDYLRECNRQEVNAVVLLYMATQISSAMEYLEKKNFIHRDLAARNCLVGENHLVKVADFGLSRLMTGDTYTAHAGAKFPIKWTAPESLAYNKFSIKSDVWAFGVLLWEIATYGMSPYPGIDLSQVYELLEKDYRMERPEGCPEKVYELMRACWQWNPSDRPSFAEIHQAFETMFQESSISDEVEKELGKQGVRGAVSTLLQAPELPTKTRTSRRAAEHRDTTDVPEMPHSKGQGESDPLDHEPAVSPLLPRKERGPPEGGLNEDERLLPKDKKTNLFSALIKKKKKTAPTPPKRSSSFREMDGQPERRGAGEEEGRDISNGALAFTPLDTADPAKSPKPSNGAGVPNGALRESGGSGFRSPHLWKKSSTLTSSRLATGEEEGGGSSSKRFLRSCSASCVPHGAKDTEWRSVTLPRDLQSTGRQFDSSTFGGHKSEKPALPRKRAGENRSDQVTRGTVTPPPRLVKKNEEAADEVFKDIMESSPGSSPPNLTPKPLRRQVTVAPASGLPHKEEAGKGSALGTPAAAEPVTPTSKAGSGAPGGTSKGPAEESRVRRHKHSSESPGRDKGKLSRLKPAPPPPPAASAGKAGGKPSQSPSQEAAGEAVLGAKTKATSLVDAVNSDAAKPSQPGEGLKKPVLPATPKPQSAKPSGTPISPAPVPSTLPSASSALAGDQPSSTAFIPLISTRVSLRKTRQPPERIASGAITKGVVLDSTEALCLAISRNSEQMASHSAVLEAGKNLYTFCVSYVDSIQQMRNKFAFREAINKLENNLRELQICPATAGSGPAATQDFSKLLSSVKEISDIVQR
Tyrosine-protein kinase Lyn, sequence (P07948 whole entry): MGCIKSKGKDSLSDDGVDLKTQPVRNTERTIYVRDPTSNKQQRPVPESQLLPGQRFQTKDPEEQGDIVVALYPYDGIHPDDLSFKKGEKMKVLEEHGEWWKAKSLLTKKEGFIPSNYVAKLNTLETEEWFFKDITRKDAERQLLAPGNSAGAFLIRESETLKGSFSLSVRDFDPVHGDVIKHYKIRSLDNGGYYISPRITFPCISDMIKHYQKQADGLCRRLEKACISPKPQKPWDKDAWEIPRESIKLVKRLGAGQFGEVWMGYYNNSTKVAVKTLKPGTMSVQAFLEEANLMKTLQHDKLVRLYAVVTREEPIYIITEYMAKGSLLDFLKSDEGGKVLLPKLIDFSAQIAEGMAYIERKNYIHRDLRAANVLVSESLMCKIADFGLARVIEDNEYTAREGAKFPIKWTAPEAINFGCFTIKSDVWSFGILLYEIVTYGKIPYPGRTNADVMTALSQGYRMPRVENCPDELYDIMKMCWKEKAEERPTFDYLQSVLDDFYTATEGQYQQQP
Serine/threonine-protein kinase pim-2, sequence (Q9P1W9 whole entry): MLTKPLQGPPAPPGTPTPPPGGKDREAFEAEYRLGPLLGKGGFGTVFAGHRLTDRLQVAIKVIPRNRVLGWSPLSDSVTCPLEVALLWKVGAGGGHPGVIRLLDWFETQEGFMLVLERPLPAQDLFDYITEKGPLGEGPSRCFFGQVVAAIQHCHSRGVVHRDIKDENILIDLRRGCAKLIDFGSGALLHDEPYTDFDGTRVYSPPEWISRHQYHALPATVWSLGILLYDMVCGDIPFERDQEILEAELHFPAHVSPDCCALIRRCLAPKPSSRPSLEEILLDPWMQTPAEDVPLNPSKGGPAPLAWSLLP

| Ki [1] [nM] | Ki (Activated CDC42 kinase 1) [nM] | Ki [2] [nM] | Ki [3] [nM] | Ki [4] [nM] | Ki [5] [nM] | Ki [6] [nM] | Ki [7] [nM] | Ki [8] [nM] | Ki [9] [nM] | half-life [14] [h] | Vd [15] [L/kg] | Vd [16] [L/kg] | AUC [17] [ng·h/mL] | clearance [18] [mL/min/kg] | half-life [19] [h] | Cmax [20] [nM] | Tmax [21] [h] | AUC [22] [ng·h/mL] | bioavailability [23] [%] | SMILES | further results |
| --- | --- | --- | --- | --- | --- | --- | --- | --- | --- | --- | --- | --- | --- | --- | --- | --- | --- | --- | --- | --- | --- |
| > 710 | > 9500 | > 8600 | > 1400 | > 440 | > 810 | > 1500 | > 1700 | > 9400 | > 1700 | – | – | – | – | – | – | – | – | – | – | CCOc1nc(NC(C)=O)cc(N)c1C#N | Ki [10]: > 1400 nM; Ki [11]: > 1400 nM; Ki [12]: > 1200 nM; Ki [13]: > 1500 nM |
| – | > 9500 | > 8600 | – | – | – | – | – | > 9400 | – | 1.4 | 1.2 | 2.6 | 4100 | 20 | 1.1 | 310 | 0.033 | 110 | 2.7 | CCOc1nc(NC(=O)Cc2cc(OC)ccc2OC)cc(N)c1C#N | Ki [24]: > 6900 nM |
| – | > 9500 | > 8600 | – | – | – | – | – | > 9400 | – | 2 | 1.5 | 4.7 | 3500 | 25 | 1.5 | 1360 | 0.5 | 1100 | 31 | CCOc1nc(NC(=O)Cc2cc(OC)c(S(C)(=O)=O)cc2OC)cc(N)c1C#N | Ki [25]: 72 nM |
| – | > 9500 | > 8600 | – | – | – | – | – | > 9400 | – | 0.8 | 1.6 | 2 | 3000 | 28.3 | 2.1 | 1420 | 0.67 | 1500 | 49 | CCOc1nc(NC(=O)Cc2cc(OC)c(S(C)(=O)=O)cc2OC)cc(N)c1Cl | Ki [25]: 61 nM |
| > 710 | > 9500 | > 8600 | > 1400 | > 440 | > 810 | > 1500 | > 1700 | > 9400 | > 1700 | – | – | – | – | – | – | – | – | – | – | CC(=O)Nc1cc(N)c(C#N)c(-c2ccccc2)n1 | Ki [26]: > 2500 nM; Ki [27]: > 4700 nM; Ki [28]: > 1900 nM; Ki [29]: > 2500 nM; Ki [30]: > 3200 nM; Ki [31]: > 1900 nM; Ki [32]: > 4500 nM; Ki [33]: > 1900 nM; Ki [34]: > 5500 nM; Ki [10]: > 1400 nM; Ki [11]: > 1400 nM; Ki [12]: > 1200 nM; Ki [13]: > 1500 nM; Ki (Insulin receptor): > 5200 nM; Ki [35]: > 2500 nM; Ki [36]: > 2700 nM; Ki [37]: > 2900 nM; Ki [38]: > 3800 nM |
| – | > 9500 | > 8600 | – | – | – | – | – | > 9400 | – | 2 | 1.6 | 8.6 | 2200 | 50 | 2.9 | 80 | 0.75 | 120 | 5.7 | COc1cc(S(C)(=O)=O)c(OC)cc1CC(=O)Nc1cc(N)c(C#N)c(OC(C)C)n1 | – |

Reference: ChEMBL document CHEMBL1148638, “Aminopyridine-based c-Jun N-terminal kinase inhibitors with cellular activity and minimal cross-kinase activity” (J Med Chem, 2006)
